The target of assay [1] is Cruzipain (Trypanosoma cruzi) (UniProt P25779). As to the kind of experiment: Inhibition of Trypanosoma cruzi cruzipain at 50 uM.
The subject of assay [2] is Leishmania pifanoi. As to the kind of experiment: Antileishmanial activity against Leishmania pifanoi MHOM/VE/57/LV135 promastigotes assessed as parasite viability after 5 days by MTT assay. Type of assay: functional, organism-based. The conditions noted are these: MHOM/VE/57/LV135, 120 h. Summed up:
(§1)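 Promastigotes (L. braziliensis, L. pifanoi) grown at 28 °C in axenic RPMI with 5% FBS. T. cruzi CL Brener epimastigotes grown in BHI-tryptose with 5% foetal serum. 24-well plates, 1 mL/well, seeded from exponential-phase culture. Compounds in DMSO, added at several concentrations (0.5–50.0) and kept 5 days. Then MTT 0.4 mg/mL for 3 h at 37 °C. Formazan dissolved in DMSO, OD595 read. Triplicate per concentration, six growth controls. Cytotoxicity % calculated against growth and medium blanks, IC50 derived.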
(Formazan colour is commonly taken as a measure of viable cells.)

The subject of assay [3] is Leishmania braziliensis. As to the kind of experiment: Antileishmanial activity against Leishmania braziliensis MHOM/BR/00/LTB300 promastigotes assessed as parasite viability after 5 days by MTT assay. The class given is functional, organism-based. The conditions noted are these: MHOM/BR/00/LTB300, 120 h. Summed up:
as §1

For assay [4], the target named is Cruzipain (Trypanosoma cruzi) (UniProt P25779). As to the kind of experiment: Inhibition of Trypanosoma cruzi cruzipain at 25 uM.
Assay [5] has the same target. The experiment in a line: Inhibition of Trypanosoma cruzi cruzipain at 100 uM.
For assay [6], the system named is Trypanosoma cruzi. The experiment in a line: Antitrypanosomal activity against Trypanosoma cruzi epimastigotes. Type of assay: functional, organism-based.
Assay [7] relates to Leishmania braziliensis. As to the kind of experiment: Ratio of compound IC50 to Miltefosine IC50 for Leishmania braziliensis MHOM/BR/00/LTB300 promastigotes. The class given is functional.
For assay [8], the system named is Trypanosoma cruzi. As to the kind of experiment: Antitrypanosomal activity against Trypanosoma cruzi CL Brener epimastigotes assessed as parasite viability after 5 days by MTT assay. The class given is functional, organism-based. The conditions noted are these: 120 h. Summed up:
as §1

Assay [9] has as its system Trypanosoma cruzi. As to the kind of experiment: Antitrypanosomal activity against Trypanosoma cruzi Tulahuen 2 epimastigotes assessed as parasite growth inhibition after 5 days. Type of assay: functional, organism-based. Particulars: Trypanosoma cruzi, Tulahuen 2, 120 h. In a few lines: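 Tulahuen 2 epimastigotes grown at 28 °C in BHI-tryptose with 5% foetal calf serum. Late-log cells seeded at 3×10⁶/mL in 24-well plates with compound from DMSO stock (final DMSO ≤0.8%; control 0.8% DMSO). A610 read at day 0 and day 5. Growth inhibition calculated from the corrected absorbance ratio to control; IC50 is the concentration giving 50% of the control ratio.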

Assay [10] relates to Leishmania pifanoi. The experiment in a line: Antileishmanial activity against Leishmania pifanoi MHOM/VE/57/LV135 promastigotes assessed as parasite viability at 5 uM after 5 days by MTT assay. The class given is functional. The conditions noted are these: MHOM/VE/57/LV135, 120 h, read-out: GI. Summed up: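 L. pifanoi LV135 promastigotes grown at 28 °C in axenic RPMI with 5% FBS. Tested at a single concentration of 5.0 over 5 days. MTT 0.4 mg/mL for 3 h at 37 °C, formazan dissolved in DMSO, OD595 read. Percent growth inhibition reported versus untreated growth controls, with medium blanks subtracted.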

Chain of Cruzipain (Trypanosoma cruzi) (P25779 123-467 limits assumed): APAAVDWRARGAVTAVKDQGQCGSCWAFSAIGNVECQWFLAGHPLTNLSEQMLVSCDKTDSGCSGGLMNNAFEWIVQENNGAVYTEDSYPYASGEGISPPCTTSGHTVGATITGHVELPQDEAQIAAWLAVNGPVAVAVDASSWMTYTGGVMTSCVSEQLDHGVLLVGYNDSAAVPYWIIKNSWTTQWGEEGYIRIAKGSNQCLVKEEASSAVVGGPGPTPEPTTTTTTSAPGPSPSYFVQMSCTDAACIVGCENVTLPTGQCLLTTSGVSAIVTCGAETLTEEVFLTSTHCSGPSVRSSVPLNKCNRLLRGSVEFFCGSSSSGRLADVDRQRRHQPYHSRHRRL

As for `[O-][n+]1onc2ccc(/C=C\Sc3ccccc3)cc21`, the results for the inhibition in assay [1], in assay [4] and in assay [5] were 22%, 11% and 30%, respectively. Further, the IC50 with Leishmania pifanoi [2] was determined as 4.5 µM; with Leishmania braziliensis [3] it was 0.9 µM; in the assay with Trypanosoma cruzi [6], 3.8 µM. Besides, the “Ratio IC50” value in the assay on Leishmania braziliensis [7] was determined as 10.
For the compound `[O-][n+]1onc2ccc(/C=C/Sc3ccc(Cl)cc3)cc21`, the IC50 worked out at 4.6 µM in the assay on Leishmania pifanoi [2], 0.9 µM in the assay with Leishmania braziliensis [3], 1 µM in the assay with Trypanosoma cruzi [8] and 1.9 µM with Trypanosoma cruzi [9]. Also, the “Ratio IC50” value in the assay on Leishmania braziliensis [7] is reported as 10.
For `CCCCCCCCCCCCCCCCOP(=O)([O-])OCC[N+](C)(C)C` [MILTEFOSINE], the inhibition of growth at 5 µM in the assay on Leishmania pifanoi [10] is 85.5%. The half-maximal inhibitory concentration (IC50) in the assay on Leishmania braziliensis [3] came to 9 µM.

The inhibition is the share of the control response that was lost under treatment. The low end stands for a weak effect, the high end for a strong effect. The IC50 is the midpoint of a concentration-inhibition curve.

Source of the values: ChEMBL document CHEMBL1156117, “Anti-trypanosomatid benzofuroxans and deoxygenated analogues: synthesis using polymer-supported triphenylphosphine, biological evaluation and mechanism of action studies” (Eur J Med Chem, 2009).
